MT stabilizer – stabilizes microtubules in HeLa cells; HeLa tubulin immunostaining HCS, 24 h; share of cells brighter than vehicle mean+2SD; % tubulin-high responders, % at 10 µM; 200,000 compounds, 0.83% hits; AID 2205;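 active = plate Z-score above 3 for both tubulin-high and condensed-nucleus cell shares, with cell loss under 80%, at 10 µM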;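 note: anti alpha tubulin signal scored within the nucleus-defined area of each cell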
NPY Y2 blocker – NPY-Y2 (human) receptor antagonism; P49146; NPY-Y2 expressing cells, antagonist mode; inhibition, % at 2.7 µM; 140,000 compounds, 0.99% hits; in the data active = inhibition above about 17%;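 note: 0% = vehicle with agonist challenge and 100% = reference antagonist with challenge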
b-catenin transl – alters nuclear translocation of beta-catenin in HeLa cells; immunofluorescence imaging; nuclear translocation activity, % at 5 µM; 190,000 compounds, 0.3% hits;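 active = nuclear translocation activity above 50% at 5 µM, with a well cell count of 50 or more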;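 note: per-cell ratio of nuclear to cytoplasmic median beta-catenin stain intensity; plate controls were DMSO negative control for no effect and GSK-3 inhibitor IX positive control for full effect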
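System: HeLa cells, endogenous beta-catenin; compound dosing: 5 µM primary single dose, 0.1% DMSO, 0.02–20 µM confirmation series; incubation: 24 h compound exposure at 37°C, 5% CO2; signal: beta-catenin immunofluorescence imaging with DAPI; evaluation: % activation, nuclear-to-cytoplasmic median beta-catenin signal ratio per cell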
NPY1 pot ag – potentiates or activates human NPY-Y1 receptor; P25929; NPY-Y1 expressing cells, potentiator/agonist activation; activation, % at 3.6 µM; 220,000 compounds, 0.37% hits; AID 1304; in the data active = activation above about 33%, passing the limit was not always enough;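 note: cells stimulated with NPY at EC10 then isoproterenol at EC100; 0% = low agonist plus stimulus and 100% = saturating agonist plus stimulus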
Target sequence (P25929 whole entry, looked up): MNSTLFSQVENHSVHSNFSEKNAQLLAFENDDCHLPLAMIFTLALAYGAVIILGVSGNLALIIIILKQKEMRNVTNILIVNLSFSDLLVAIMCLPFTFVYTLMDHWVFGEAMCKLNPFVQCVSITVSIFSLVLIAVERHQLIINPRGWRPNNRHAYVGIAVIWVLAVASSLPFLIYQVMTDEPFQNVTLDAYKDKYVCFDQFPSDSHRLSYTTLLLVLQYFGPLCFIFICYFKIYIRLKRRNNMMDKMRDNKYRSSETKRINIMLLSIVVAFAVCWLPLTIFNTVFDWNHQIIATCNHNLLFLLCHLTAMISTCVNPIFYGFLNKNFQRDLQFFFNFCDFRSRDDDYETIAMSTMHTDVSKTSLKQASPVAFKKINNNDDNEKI
NPY2 pot ag – potentiators or agonists of human neuropeptide Y receptor Y2. P49146. cells expressing NPY-Y2, potentiator/agonist read-out. activation, % at 3.6 µM. 220,000 compounds, 0.45% hits; in the data active = activation above about 27%;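 note: cells stimulated with NPY near EC25 plus isoproterenol at EC100; 0% = vehicle plus submaximal agonist and 100% = vehicle plus saturating agonist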
NPY Y1 blocker – blocks the human neuropeptide Y Y1 receptor; P25929; HEK293-CNG Y1 cells, membrane potential fluorescence; NPY at EC95, then isoproterenol; inhibition, % at 3.6 µM; 200,000 compounds, 1% hits; AID 1040;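 active = inhibition above the campaign mean inhibition of all tested compounds plus 3 SD, cut at about 20% in these data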;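 note: 0% = DMSO wells given NPY plus isoproterenol and 100% = isoproterenol alone without NPY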
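Material: HEK293 cells with Y1 receptor plus CNG channel; times: compound incubation 1 h at room temperature, readout 45 min post-stimulation; signal: fluorescence, membrane potential probe; read-out basis: fluorescence ratio normalized to % inhibition between controls; benchmarks: full-block control isoproterenol-only wells, zero-block control NPY plus isoproterenol wells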
NPY-Y1 confirm – confirmation of human NPY-Y1 receptor potentiators or agonists; shares compounds with NPY1 pot ag; cell-based NPY-Y1 potentiator/agonist assay; activation, % at 3.6 µM; 280 compounds, 20% hits; AID 1546; in the data active = activation above about 45%;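 note: cells challenged with NPY at its EC10 plus isoproterenol stimulus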
NPY-Y2 counter – NPY-Y2 potentiation or agonism as NPY-Y1 counter-screen. shares compounds with NPY1 pot ag. HEK293-CNG cells, membrane-potential fluorescence (FLIPR), 1536-well. activation, % at 3.6 µM. 280 compounds, 20% hits; in the data active = activation above about 33%
NPY-Y1 agonist – counter-screen for NPY-Y1 potentiators: agonists of human NPY-Y1. HEK293 Y1-CNGC, membrane potential fluorescence, agonist mode. shares compounds with NPY1 pot ag. 280 compounds, 50% hits. activation, % at 3.6 µM;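 active = percent activation above the mean of DMSO-only control wells plus 3 SD of those wells, cut at about 18% in these data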;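 note: cells challenged with isoproterenol plus Ro 20-1724 with no NPY in test wells; Y1 agonism lowers isoproterenol-driven cAMP and reduces probe fluorescence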
NPY-Y2 agonist – human NPY-Y2 agonism as NPY-Y1 counter-screen. shares compounds with NPY1 pot ag. HEK293 Y2-CNGC, membrane potential fluorescence, agonist mode. activation, % at 3.6 µM. 280 compounds, 67% hits. AID 1698;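 active = activation above the solvent-only control wells' mean plus 3 SD, cut at about 11% in these data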;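 note: 0% = DMSO with isoproterenol and 100% = 40 nM NPY maximal response; agonism lowers cAMP so well fluorescence drops in active wells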
CNGC inh 2 – CNG channel inhibition, counter-screen for NPY-Y1 potentiators; shares compounds with NPY1 pot ag; HEK293-CNG parental, isoproterenol cAMP, membrane potential fluorescence; inhibition, % at 3.6 µM; 280 compounds, 42% hits;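 active = inhibition above the mean of stimulated solvent-only control wells plus 3 SD, cut at about 22% in these data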;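 note: 0% = isoproterenol-stimulated DMSO wells and 100% = unstimulated DMSO wells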
The depositor's hits bear a star; . = no result given. This is a sample that favours compounds with a hit; in the whole collection about 2.6% have one here.

SMILES	MT stabilizer	NPY Y2 blocker	b-catenin transl	NPY1 pot ag	NPY2 pot ag	NPY Y1 blocker	NPY-Y1 confirm	NPY-Y2 counter	NPY-Y1 agonist	NPY-Y2 agonist	CNGC inh 2
CC(=O)Nc1ccc(C(=O)OCC(=O)c2cccc([N+](=O)[O-])c2)cc1	4	2	0	0	13	-1	.	.	.	.	.
COc1ccccc1NC(=O)COc1ccc(Br)cc1CO	1	6	.	0	2	12	.	.	.	.	.
N#Cc1c(-n2cccc2/C=N/O)sc2c1CCCC2	4	3	1	44*	15	4	2	-2	-2	3	-2
CC1CCN(CC(O)COC2CC(C)CCC2C(C)C)CC1 (centres undefined)	4	.	-1	41*	-4	10	4	5	-7	16*	-9
COc1ccc(-c2nc(CN3CCCC(C(=O)NC4CCCC4)C3)c(C)o2)cc1 (centres undefined)	3	2	.	59*	-12	0	-5	-1	-3	8	-1
NC(=O)c1cc2ccncc2c2ccccc12	.	.	-1	-9	-8	.	.	.	.	.	.
Cc1cc(=O)oc2cc(OCC(=O)OCC(=O)Nc3c(C)n(C)n(-c4ccccc4)c3=O)ccc12	2	.	-2	15	18	16	.	.	.	.	.
CN1C=CC=C/C1=C1\SC(=S)N(c2ccccc2)C1=O	1	0	-2	-8	11	-3	.	.	.	.	.
CC1CCN(C2=C(NS(=O)(=O)c3ccc(Cl)cc3)C(=O)c3ccccc3C2=O)CC1	2	-11	0	44*	19	-17	99*	80*	65*	57*	77*
COC(=O)COc1ccc(/C=C2/NC(=O)N(CC(=O)OC)C2=O)cc1	4	.	0	49*	9	-2	118*	90*	103*	89*	96*
CCOC(=O)CC(NS(=O)(=O)Cc1ccccc1)c1ccc(C)cc1 (centres undefined)	2	3	.	8	10	6	.	.	.	.	.
O=C(COC(=O)c1ccc(Cl)c(S(=O)(=O)N2CCCCC2)c1)NCC1CCCO1 (centres undefined)	1	.	0	-3	9	5	.	.	.	.	.
CCN(CC)S(=O)(=O)c1ccc(NC(=O)c2cccs2)cc1	2	.	0	86*	-17	1	-6	-2	-8	3	6
COc1cccc(C(=O)NC(=O)Nc2cc(C)[nH]n2)c1	.	.	-1	76*	-11	.	-6	-5	-4	4	-2
CCOc1ccccc1CN1CCN(Cc2csc(C(C)=O)c2)CC1CCO (centres undefined)	4	.	1	-8	-3	3	.	.	.	.	.
CC1Cc2ccccc2N1C(=O)c1ccc2snnc2c1 (centres undefined)	4	3	-6	12	-6	3	.	.	.	.	.
CCN(CC)S(=O)(=O)c1cc(NC(=O)Cn2ncc(Cl)c(Cl)c2=O)ccc1C	.	.	-1	44*	32	.	36	19	22*	18*	27*
O=C(NC1CCCC1)C(c1cccs1)N(Cc1ccco1)C(=O)c1csnn1 (centres undefined)	2	-1	0	-27	9	3	.	.	.	.	.
COc1ccc(Nc2nc3c(C)cccc3cc2C#N)c(OC)c1	5	0	0	-6	0	2	.	.	.	.	.
CSc1nsc(/C=C/Nc2ccc(C)cc2)c1C#N	1	2	1	-10	-2	3	.	.	.	.	.
Cc1oc2ccc(O)c(CN(C)C)c2c1C(=O)c1ccccc1	1	.	1	47*	14	2	14	21	16	11*	-10
Cc1ccc(NC(=O)c2ccc(NCc3ccco3)c([N+](=O)[O-])c2)cc1Cl	2	-4	3	-10	-4	3	.	.	.	.	.
O=C(NC(=S)N(Cc1ccccc1)c1ccccn1)C1CC1	2	2	-1	4	3	2	.	.	.	.	.
C=CCn1c(SC2CCOC2=O)nc2sc(C)c(C)c2c1=O (centres undefined)	3	6	.	-38	-13	8	.	.	.	.	.
Cc1onc(-c2c(Cl)cccc2Cl)c1C(=O)n1nnc2ccccc21	2	2	.	45*	-13	6	5	-3	-4	-5	3
SMILES	MT stabilizer	NPY Y2 blocker	b-catenin transl	NPY1 pot ag	NPY2 pot ag	NPY Y1 blocker	NPY-Y1 confirm	NPY-Y2 counter	NPY-Y1 agonist	NPY-Y2 agonist	CNGC inh 2
O=C(Nc1ccccc1N1CCCCC1)c1ccc(Cl)c([N+](=O)[O-])c1	2	.	-1	51*	9	-10	45*	39*	29*	38*	34*
COc1cc2c(cc1NC(=O)C(C)OC(=O)C1CC(=O)N(Cc3ccco3)C1)oc1ccccc12 (centres undefined)	2	-3	.	124*	6	-10	6	8	12	16*	15
COc1ccc(-c2noc(C(=O)NCc3ccc(F)cc3)n2)cc1OC	2	.	-2	-30	-14	10	.	.	.	.	.
CCOC(=O)C1CCN(C2=C(NS(=O)(=O)c3ccc(Cl)cc3)C(=O)c3ccccc3C2=O)CC1	.	.	1	55*	35	.	72*	57*	70*	65*	57*
CC1OC(Nc2ccc(N=Nc3ccccc3)cc2)C(O)C(O)C1O (centres undefined)	5	.	-3	38*	16	-9	33	24	27*	37*	16
OC(COc1cccc2ccccc12)CN1CCN(c2ccccc2)CC1 (centres undefined)	.	.	0	54*	-10	.	2	6	29*	17*	-22
CC1CCC(C(C)C)C(OCC(O)CNC(C)c2ccccc2)C1 (centres undefined)	3	.	-3	43*	17	7	32	39*	45*	42*	14
COc1ccc(CNC(=O)c2c(O)c3cccc4c3n(c2=O)CCC4)cc1OC	4	2	-2	35*	-16	1	-8	0	-3	3	-1
O=C(NC1CCCCC1)C1CC(=O)N(c2cccc([N+](=O)[O-])c2)C1 (centres undefined)	3	.	-1	-10	6	1	.	.	.	.	.
